Published values of several laboratories.
Each line is one published result; the experiments were not run side by side.
Target: Death-associated protein kinase 2 (DAPK2, Homo sapiens, UniProt Q9UIK4)

SMILES	read-out	mode	method	concentration	endpoint	value
N#CC1(c2ccccn2)CCN(Cc2cc(C(=O)O)c(=O)n3ccccc23)CC1	cell-free assay		competition with immobilised ligand	1 µM	remaining binding	99%
COc1cc(Nc2ncc(F)c(Nc3ccc4c(n3)NC(=O)C(C)(C)O4)n2)cc(OC)c1OC	binding		competition with immobilised ligand	10 µM	inhibition	95%
Cn1cncc1[C@@](O)(COc1ccc(C#N)cc1-c1ccc(OC(F)(F)F)cc1)c1ccc(C#N)cc1	cell-free assay		competition with immobilised ligand	1 µM	remaining binding	97%
CC(C)(C)c1cc(C=C(C#N)C#N)cc(Br)c1O	enzyme activity	inhibitor		0.5 µM	remaining activity	108%
Nc1ncc(-c2nc(N3CCOCC3)nc(N3CCOCC3)n2)c(C(F)F)n1	binding		competition with immobilised ligand	10 µM	remaining binding	76%
Cc1nn(C)cc1-c1nc2c(N3CCN(Cc4ccc(Cl)cc4)CC3)c(Cl)cnc2[nH]1	binding		competition with immobilised ligand	1 µM	remaining binding	80%
COc1ncccc1-c1cnn2ccc(N3CCN(C(=O)OC(C)C)CC3)nc12	binding		competition with immobilised ligand	1 µM	remaining binding	86%
O=c1[nH]c2ccccc2n1C1CCN(Cc2ccc(-c3[nH]c4cc5ncnc5cc4nc3-c3ccccc3)cc2)CC1	cell-free assay			0.5 µM	remaining signal	99%
